Test system: HEK-293T
Assay: Multiplex assay against HEK293T
Format: toxicity, cell-based
Details: human
How it was run: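 Hoechst33342, BioTracker Green Microtubule Cytoskeleton Dye, MitoTracker Red and Annexin V Alexa Fluor 680 were added to live cells at seeding, and imaging on a CQ1 microscope at 37°C and 5% CO2 followed compound addition. Gating by CellPathfinder machine learning separated cells into Hoechst high-intensity objects or normal cells, then normal cells into healthy, pyknosed or fragmented nuclei, then pyknosed cells into mitotic or apoptotic. Per cents of healthy-nucleus cells are reported for the tubulin, mitochondrial-mass and membrane-permeability phenotypes.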

[1] = 12 h, 1 µM, compound concentration 1 uM, replicate 1
[2] = 12 h, 1 µM, compound concentration 1 uM, replicate 2
[3] = 12 h, 10 µM, compound concentration 10 uM, replicate 1
[4] = 12 h, 10 µM, compound concentration 10 uM, replicate 2
[5] = 24 h, 1 µM, compound concentration 1 uM, replicate 1
[6] = 24 h, 1 µM, compound concentration 1 uM, replicate 2
[7] = 24 h, 10 µM, compound concentration 10 uM, replicate 1
[8] = 24 h, 10 µM, compound concentration 10 uM, replicate 2
[9] = 48 h, 1 µM, compound concentration 1 uM, replicate 1
[10] = 48 h, 1 µM, compound concentration 1 uM, replicate 2
[11] = 48 h, 10 µM, compound concentration 10 uM, replicate 1
[12] = 48 h, 10 µM, compound concentration 10 uM, replicate 2

CC(C)c1noc(N2CCC(COc3ccc(-c4ccc(S(C)(=O)=O)cc4)nc3)CC2)n1 [GSK-1292263]
Population Apoptotic (%) [1]: 37%
Population Fragmented Nuclei (%) [1]: 8%
Population Healthy Nuclei (%) [1]: 78%
Population Hoechst High Intensity Objects (%) [1]: 5%
Population Membrane Permeable-Phenotype (%) [1]: 0%
Population Mitochondria Different-Phenotype (%) [1]: 42%
Population Mitotic Cells (%) [1]: 62%
Population Normal (%) [1]: 94%
Population Pyknosed Nuclei (%) [1]: 12%
Population Tubulin-Different-Phenotype (%) [1]: 32%
Total Cell Count [1]: 440
Population Apoptotic (%) [2]: 25%
Population Fragmented Nuclei (%) [2]: 6%
Population Healthy Nuclei (%) [2]: 86%
Population Hoechst High Intensity Objects (%) [2]: 6%
Population Mitochondria Different-Phenotype (%) [2]: 53%
Population Mitotic Cells (%) [2]: 74%
Population Normal (%) [2]: 93%
Population Pyknosed Nuclei (%) [2]: 7%
Population Tubulin-Different-Phenotype (%) [2]: 13%
Total Cell Count [2]: 522
Population Apoptotic (%) [3]: 50%
Population Fragmented Nuclei (%) [3]: 6%
Population Healthy Nuclei (%) [3]: 71%
Population Hoechst High Intensity Objects (%) [3]: 13%
Population Membrane Permeable-Phenotype (%) [3]: 0%
Population Mitochondria Different-Phenotype (%) [3]: 69%
Population Mitotic Cells (%) [3]: 50%
Population Normal (%) [3]: 86%
Population Pyknosed Nuclei (%) [3]: 22%
Population Tubulin-Different-Phenotype (%) [3]: 55%
Total Cell Count [3]: 311
Population Apoptotic (%) [4]: 43%
Population Fragmented Nuclei (%) [4]: 7%
Population Healthy Nuclei (%) [4]: 78%
Population Hoechst High Intensity Objects (%) [4]: 16%
Population Mitochondria Different-Phenotype (%) [4]: 77%
Population Mitotic Cells (%) [4]: 56%
Population Normal (%) [4]: 83%
Population Pyknosed Nuclei (%) [4]: 13%
Population Tubulin-Different-Phenotype (%) [4]: 40%
Total Cell Count [4]: 279
Population Apoptotic (%) [5]: 23%
Population Fragmented Nuclei (%) [5]: 8%
Population Healthy Nuclei (%) [5]: 78%
Population Hoechst High Intensity Objects (%) [5]: 5%
Population Membrane Permeable-Phenotype (%) [5]: 0%
Population Mitochondria Different-Phenotype (%) [5]: 27%
Population Mitotic Cells (%) [5]: 76%
Population Normal (%) [5]: 94%
Population Pyknosed Nuclei (%) [5]: 12%
Population Tubulin-Different-Phenotype (%) [5]: 25%
Total Cell Count [5]: 545
Population Apoptotic (%) [6]: 25%
Population Fragmented Nuclei (%) [6]: 7%
Population Healthy Nuclei (%) [6]: 82%
Population Hoechst High Intensity Objects (%) [6]: 3%
Population Mitochondria Different-Phenotype (%) [6]: 29%
Population Mitotic Cells (%) [6]: 74%
Population Normal (%) [6]: 96%
Population Pyknosed Nuclei (%) [6]: 9%
Population Tubulin-Different-Phenotype (%) [6]: 9%
Total Cell Count [6]: 608
Population Apoptotic (%) [7]: 64%
Population Fragmented Nuclei (%) [7]: 8%
Population Healthy Nuclei (%) [7]: 79%
Population Hoechst High Intensity Objects (%) [7]: 8%
Population Membrane Permeable-Phenotype (%) [7]: 0%
Population Mitochondria Different-Phenotype (%) [7]: 58%
Population Mitotic Cells (%) [7]: 35%
Population Normal (%) [7]: 91%
Population Pyknosed Nuclei (%) [7]: 12%
Population Tubulin-Different-Phenotype (%) [7]: 49%
Total Cell Count [7]: 384
Population Apoptotic (%) [8]: 46%
Population Fragmented Nuclei (%) [8]: 11%
Population Healthy Nuclei (%) [8]: 74%
Population Hoechst High Intensity Objects (%) [8]: 10%
Population Mitochondria Different-Phenotype (%) [8]: 59%
Population Mitotic Cells (%) [8]: 53%
Population Normal (%) [8]: 89%
Population Pyknosed Nuclei (%) [8]: 13%
Population Tubulin-Different-Phenotype (%) [8]: 28%
Total Cell Count [8]: 354
Population Apoptotic (%) [9]: 22%
Population Fragmented Nuclei (%) [9]: 10%
Population Healthy Nuclei (%) [9]: 81%
Population Hoechst High Intensity Objects (%) [9]: 3%
Population Membrane Permeable-Phenotype (%) [9]: 1%
Population Mitochondria Different-Phenotype (%) [9]: 23%
Population Mitotic Cells (%) [9]: 77%
Population Normal (%) [9]: 96%
Population Pyknosed Nuclei (%) [9]: 8%
Population Tubulin-Different-Phenotype (%) [9]: 14%
Total Cell Count [9]: 865
Population Apoptotic (%) [10]: 23%
Population Healthy Nuclei (%) [10]: 83%
Population Hoechst High Intensity Objects (%) [10]: 1%
Population Mitochondria Different-Phenotype (%) [10]: 14%
Population Mitotic Cells (%) [10]: 76%
Population Normal (%) [10]: 98%
Population Pyknosed Nuclei (%) [10]: 5%
Population Tubulin-Different-Phenotype (%) [10]: 10%
Total Cell Count [10]: 882
Population Apoptotic (%) [11]: 32%
Population Fragmented Nuclei (%) [11]: 10%
Population Healthy Nuclei (%) [11]: 79%
Population Hoechst High Intensity Objects (%) [11]: 10%
Population Membrane Permeable-Phenotype (%) [11]: 0%
Population Mitochondria Different-Phenotype (%) [11]: 50%
Population Mitotic Cells (%) [11]: 67%
Population Normal (%) [11]: 89%
Population Pyknosed Nuclei (%) [11]: 9%
Population Tubulin-Different-Phenotype (%) [11]: 28%
Total Cell Count [11]: 506
Population Apoptotic (%) [12]: 30%
Population Fragmented Nuclei (%) [12]: 13%
Population Healthy Nuclei (%) [12]: 78%
Population Hoechst High Intensity Objects (%) [12]: 5%
Population Mitochondria Different-Phenotype (%) [12]: 37%
Population Mitotic Cells (%) [12]: 69%
Population Normal (%) [12]: 94%
Population Pyknosed Nuclei (%) [12]: 8%
Population Tubulin-Different-Phenotype (%) [12]: 18%
Total Cell Count [12]: 595
